Assay results from ChEMBL document CHEMBL1126044, “Affinity of human growth hormone-releasing factor (1-29)NH2 analogues for GRF binding sites in rat adenopituitary” (J Med Chem, 1992).
Square brackets hold non-standard residues; d marks the D form. Peptide text beside a SMILES is read from it. Aoc = NCCCCCCCC(=O)O

Assays:
[1] = target: T1, Growth hormone-releasing hormone receptor (Rattus norvegicus, UniProt Q02644); assay: Compound was tested to Inhibit [125I]-Growth hormone-releasing factor in rat adenopituitary homogenates
T1 sequence (Q02644 whole entry): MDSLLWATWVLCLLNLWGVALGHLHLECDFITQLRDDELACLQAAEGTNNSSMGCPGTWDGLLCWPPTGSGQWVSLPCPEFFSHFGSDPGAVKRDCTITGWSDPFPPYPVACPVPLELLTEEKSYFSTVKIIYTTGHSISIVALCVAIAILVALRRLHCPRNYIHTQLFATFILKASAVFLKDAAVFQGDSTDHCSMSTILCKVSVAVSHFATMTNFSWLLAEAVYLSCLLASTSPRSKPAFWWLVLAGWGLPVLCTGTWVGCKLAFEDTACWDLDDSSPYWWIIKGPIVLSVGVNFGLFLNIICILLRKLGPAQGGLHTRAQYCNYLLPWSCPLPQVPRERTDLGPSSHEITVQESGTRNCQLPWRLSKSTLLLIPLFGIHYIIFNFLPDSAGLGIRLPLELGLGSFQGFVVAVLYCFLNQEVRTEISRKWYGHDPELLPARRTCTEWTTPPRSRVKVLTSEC
Outline: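 Anterior pituitaries from 2-month-old male Sprague-Dawley rats homogenized in ice-cold 50 mM Tris-HCl pH 7.4 with 5 mM MgCl2, 5 mM EDTA. Homogenate (70–75 µg protein) incubated with 35–50 pM [125I-Tyr10]hGRF(1-44)NH2 and peptide at 0–1000 nM in Tris-HCl buffer pH 7.4 with 5 mM EDTA, 5 mM MgCl2, 0.42% BSA, 60 min at 23 °C. Nonspecific binding defined with 2.4 µM rGRF(1-29)NH2. Bound fraction separated by centrifugation and gamma-counted. IC50 fitted with LIGAND. Mean ± SEM of three experiments, each in duplicate or triplicate.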

[2] = target: T2, Growth hormone-releasing hormone receptor (Rattus norvegicus) (UniProt Q02644); assay: Relative affinity compared to hGRF(1-29)NH2; type: functional
T2 sequence (whole entry): T1 sequence (Q02644 whole entry)
Outline: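 Radioligand competition in rat anterior pituitary homogenate using [125I-Tyr10]hGRF(1-44)NH2 at 35–50 pM and peptides at 0–1000 nM, 60 min at 23 °C. Relative affinity is the binding IC50 expressed as a percentage relative to hGRF(1-29)NH2.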

Row | Compound | IC50 [1] | Activity [2]
1 | CC[C@H](C)[C@H](NC(=O)[C@H](C)NC(=O)[C@H](CC(=O)O)NC(=O)[C@H](C)NC(=O)[C@@H](N)Cc1ccc(O)cc1)C(=O)N[C@@H](Cc1ccccc1)C(=O)N[C@H](C(=O)N[C@@H](CC(N)=O)C(=O)N[C@@H](CO)C(=O)N[C@@H](Cc1ccc(O)cc1)C(=O)N[C@@H](CCCNC(=N)N)C(=O)N[C@@H](CCCCN)C(=O)N[C@H](C(=O)N[C@@H](CC(C)C)C(=O)NCC(=O)N[C@@H](CCC(N)=O)C(=O)N[C@@H](CC(C)C)C(=O)N[C@@H](CO)C(=O)N[C@@H](C)C(=O)N[C@@H](CCCNC(=N)N)C(=O)N[C@@H](CCCCN)C(=O)N[C@@H](CC(C)C)C(=O)N[C@@H](CC(C)C)C(=O)N[C@@H](CCC(N)=O)C(=O)N[C@@H](CC(=O)O)C(=O)N[C@H](C(=O)N[C@@H](CCSC)C(=O)N[C@@H](CO)C(=O)N[C@@H](CCCNC(=N)N)C(N)=O)[C@@H](C)CC)C(C)C)[C@@H](C)O | 5.6 nM | –
2 | H-YADAIFTNSYRKVLGQLSARLLQDIMSR-NH2 | > 1000 nM | –
3 | CC[C@H](C)[C@H](NC(=O)[C@H](C)NC(=O)[C@H](CC(=O)O)NC(=O)[C@H](C)NC(=O)[C@H](Cc1ccc(O)cc1)NC(=O)CCCN)C(=O)N[C@@H](Cc1ccccc1)C(=O)N[C@H](C(=O)N[C@@H](CC(N)=O)C(=O)N[C@@H](CO)C(=O)N[C@@H](Cc1ccc(O)cc1)C(=O)N[C@@H](CCCNC(=N)N)C(=O)N[C@@H](CCCCN)C(=O)N[C@H](C(=O)N[C@@H](CC(C)C)C(=O)NCC(=O)N[C@@H](CCC(N)=O)C(=O)N[C@@H](CC(C)C)C(=O)N[C@@H](CO)C(=O)N[C@@H](C)C(=O)N[C@@H](CCCNC(=N)N)C(=O)N[C@@H](CCCCN)C(=O)N[C@@H](CC(C)C)C(=O)N[C@@H](CC(C)C)C(=O)N[C@@H](CCC(N)=O)C(=O)N[C@@H](CC(=O)O)C(=O)N[C@H](C(=O)N[C@@H](CCSC)C(=O)N[C@@H](CO)C(=O)N[C@@H](CCCNC(=N)N)C(N)=O)[C@@H](C)CC)C(C)C)[C@@H](C)O | 13.7 nM | –
4 | CC[C@H](C)[C@H](NC(=O)[C@H](C)NC(=O)[C@H](CC(=O)O)NC(=O)[C@H](C)NC(=O)[C@@H](N)Cc1ccc(O)cc1)C(=O)N[C@@H](Cc1ccccc1)C(=O)N[C@H](C(=O)N[C@@H](CC(N)=O)C(=O)N[C@@H](CO)C(=O)N[C@@H](Cc1ccc(O)cc1)C(=O)N[C@@H](CCCN=C(N)N)C(=O)N[C@@H](CCCCN)C(=O)NCCCCCCCC(=O)N[C@@H](CCC(N)=O)C(=O)N[C@@H](CC(C)C)C(=O)N[C@@H](CO)C(=O)N[C@@H](C)C(=O)N[C@@H](CCCN=C(N)N)C(=O)N[C@@H](CCCCN)C(=O)N[C@@H](CC(C)C)C(=O)N[C@@H](CC(C)C)C(=O)N[C@@H](CCC(N)=O)C(=O)N[C@@H](CC(=O)O)C(=O)N[C@H](C(=O)N[C@@H](CCSC)C(=O)N[C@@H](CO)C(=O)N[C@@H](CCCN=C(N)N)C(N)=O)[C@@H](C)CC)[C@@H](C)O (H-YADAIFTNSYRK[Aoc]QLSARKLLQDIMSR-NH2) | > 1000 nM | –
5 | CC[C@H](C)[C@H](NC(=O)[C@H](C)NC(=O)[C@H](CC(=O)O)NC(=O)[C@H](C)NC(=O)[C@@H](N)Cc1ccc(O)cc1)C(=O)N[C@@H](Cc1ccccc1)C(=O)N[C@H](C(=O)N[C@@H](CC(N)=O)C(=O)N[C@@H](CO)C(=O)N[C@@H](Cc1ccc(O)cc1)C(=O)N[C@@H](CCCNC(=N)N)C(=O)N[C@@H](CCCCN)C(=O)N[C@H](C(=O)N[C@@H](CC(C)C)C(=O)NCC(=O)N[C@@H](CCC(N)=O)C(=O)N[C@@H](CC(C)C)C(=O)N[C@@H](CO)C(=O)NCCCCCCCC(=O)N[C@@H](CC(C)C)C(=O)N[C@@H](CC(C)C)C(=O)N[C@@H](CCC(N)=O)C(=O)N[C@@H](CC(=O)O)C(=O)N[C@H](C(=O)N[C@@H](CCSC)C(=O)N[C@@H](CO)C(=O)N[C@@H](CCCNC(=N)N)C(N)=O)[C@@H](C)CC)C(C)C)[C@@H](C)O (H-YADAIFTNSYRKVLGQLS[Aoc]LLQDIMSR-NH2) | > 1000 nM | –
6 | H-YADAIFTNSYRKVLGQLSALLQDIMSR-NH2 | > 1000 nM | –
7 | H-ADAIFTNSYRKVLAQLSARKLLQDIMSR-NH2 [listing 1 of 2 here] | – | 1.5%
8 | H-YADAIFTNSYRKVLGQLSARKLLQDIR-NH2 | 120 nM | –
9 | CC[C@H](C)[C@H](NC(=O)[C@H](C)NC(=O)[C@H](CC(=O)O)NC(=O)[C@H](C)NC(=O)[C@@H](N)Cc1ccc(O)cc1)C(=O)N[C@@H](Cc1ccccc1)C(=O)N[C@H](C(=O)N[C@@H](CC(N)=O)C(=O)N[C@@H](CO)C(=O)N[C@@H](Cc1ccc(O)cc1)C(=O)N[C@@H](CCCNC(=N)N)C(=O)N[C@@H](CCCCN)C(=O)N[C@H](C(=O)N[C@@H](CC(C)C)C(=O)NCC(=O)NCCCCCCCC(=O)N[C@@H](C)C(=O)N[C@@H](CCCNC(=N)N)C(=O)N[C@@H](CCCCN)C(=O)N[C@@H](CC(C)C)C(=O)N[C@@H](CC(C)C)C(=O)N[C@@H](CCC(N)=O)C(=O)N[C@@H](CC(=O)O)C(=O)N[C@H](C(=O)N[C@@H](CCSC)C(=O)N[C@@H](CO)C(=O)N[C@@H](CCCNC(=N)N)C(N)=O)[C@@H](C)CC)C(C)C)[C@@H](C)O (H-YADAIFTNSYRKVLG[Aoc]ARKLLQDIMSR-NH2) | > 1000 nM | –
10 | H-YADAIFTNSYRKVLGQLSARKLLQDISR-NH2 [listing 1 of 2 here] | 9.5 nM | –
11 | H-ADAIFTNSYRKVLAQLSARKLLQDIMSR-NH2 [listing 2 of 2 here] | 377 nM | –
12 | H-ADAIFTSSYRRILGQLYARKLLHEIMNR-NH2 | 44.2 nM | –
13 | CC[C@H](C)[C@H](NC(=O)[C@H](C)NC(=O)[C@H](CC(=O)O)NC(=O)[C@H](C)NC(=O)[C@H](Cc1ccc(O)cc1)NC(=O)CCCCCN)C(=O)N[C@@H](Cc1ccccc1)C(=O)N[C@H](C(=O)N[C@@H](CC(N)=O)C(=O)N[C@@H](CO)C(=O)N[C@@H](Cc1ccc(O)cc1)C(=O)N[C@@H](CCCN=C(N)N)C(=O)N[C@@H](CCCCN)C(=O)N[C@H](C(=O)N[C@@H](CC(C)C)C(=O)NCC(=O)N[C@@H](CCC(N)=O)C(=O)N[C@@H](CC(C)C)C(=O)N[C@@H](CO)C(=O)N[C@@H](C)C(=O)N[C@@H](CCCN=C(N)N)C(=O)N[C@@H](CCCCN)C(=O)N[C@@H](CC(C)C)C(=O)N[C@@H](CC(C)C)C(=O)N[C@@H](CCC(N)=O)C(=O)N[C@@H](CC(=O)O)C(=O)N[C@H](C(=O)N[C@@H](CCSC)C(=O)N[C@@H](CO)C(=O)N[C@@H](CCCN=C(N)N)C(N)=O)[C@@H](C)CC)C(C)C)[C@@H](C)O | – | 85%
14 | H-YADAIFTNSYRKVLGQLSARKLLDIMSR-NH2 | 45.2 nM | –
15 | H-YADAIFTNSYRKVLGQLSARKLLQIMSR-NH2 | 16.9 nM | –
16 | H-YADAIFTSYRKVLGQLSARKLLQDIMSR-NH2 | 95 nM | –
17 | H-YADAIFTNSYRKVLGQLSARKLLQDISR-NH2 [listing 2 of 2 here] | – | 62%
18 | H-YADAIFTNSYRKVLGQLSARKLLQDIMR-NH2 | 7.2 nM | –
19 | CC[C@H](C)[C@H](NC(=O)[C@H](C)NC(=O)[C@H](CC(=O)O)NC(=O)[C@H](C)NC(=O)[C@H](Cc1ccc(O)cc1)NC(C)=O)C(=O)N[C@@H](Cc1ccccc1)C(=O)N[C@H](C(=O)N[C@@H](CC(N)=O)C(=O)N[C@@H](CO)C(=O)N[C@@H](Cc1ccc(O)cc1)C(=O)N[C@@H](CCCNC(=N)N)C(=O)N[C@@H](CCCCN)C(=O)N[C@H](C(=O)N[C@@H](CC(C)C)C(=O)NCC(=O)N[C@@H](CCC(N)=O)C(=O)N[C@@H](CC(C)C)C(=O)N[C@@H](CO)C(=O)N[C@@H](C)C(=O)N[C@@H](CCCNC(=N)N)C(=O)N[C@@H](CCCCN)C(=O)N[C@@H](CC(C)C)C(=O)N[C@@H](CC(C)C)C(=O)N[C@@H](CCC(N)=O)C(=O)N[C@@H](CC(=O)O)C(=O)N[C@H](C(=O)N[C@@H](CCSC)C(=O)N[C@@H](CO)C(=O)N[C@@H](CCCNC(=N)N)C(N)=O)[C@@H](C)CC)C(C)C)[C@@H](C)O | 17.6 nM | –
20 | CC[C@H](C)[C@H](NC(=O)[C@H](C)NC(=O)[C@H](CC(=O)O)NC(=O)[C@H](C)NC(=O)[C@H](Cc1ccc(O)cc1)NC(=O)CCCCCN)C(=O)N[C@@H](Cc1ccccc1)C(=O)N[C@H](C(=O)N[C@@H](CC(N)=O)C(=O)N[C@@H](CO)C(=O)N[C@@H](Cc1ccc(O)cc1)C(=O)N[C@@H](CCCNC(=N)N)C(=O)N[C@@H](CCCCN)C(=O)N[C@H](C(=O)N[C@@H](CC(C)C)C(=O)NCC(=O)N[C@@H](CCC(N)=O)C(=O)N[C@@H](CC(C)C)C(=O)N[C@@H](CO)C(=O)N[C@@H](C)C(=O)N[C@@H](CCCNC(=N)N)C(=O)N[C@@H](CCCCN)C(=O)N[C@@H](CC(C)C)C(=O)N[C@@H](CC(C)C)C(=O)N[C@@H](CCC(N)=O)C(=O)N[C@@H](CC(=O)O)C(=O)N[C@H](C(=O)N[C@@H](CCSC)C(=O)N[C@@H](CO)C(=O)N[C@@H](CCCNC(=N)N)C(N)=O)[C@@H](C)CC)C(C)C)[C@@H](C)O | 6.6 nM | –
